Assay outcomes as filed in PubChem.
Runt-CBFb FRET: inhibitors of human RUNX1 Runt domain binding to CBFb; Q01196+Q13951; Cerulean-Runt/Venus-CBFb FRET ratio 530/480, 1 h; inhibition, % at 20 µM; 220,000 compounds, 0.46% hits; AID 1496;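 active = inhibition over about 50% at 20 µM in the single-dose screen, limit read from the data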
Target sequence (Q01196 whole entry, looked up, the tested form may be a part): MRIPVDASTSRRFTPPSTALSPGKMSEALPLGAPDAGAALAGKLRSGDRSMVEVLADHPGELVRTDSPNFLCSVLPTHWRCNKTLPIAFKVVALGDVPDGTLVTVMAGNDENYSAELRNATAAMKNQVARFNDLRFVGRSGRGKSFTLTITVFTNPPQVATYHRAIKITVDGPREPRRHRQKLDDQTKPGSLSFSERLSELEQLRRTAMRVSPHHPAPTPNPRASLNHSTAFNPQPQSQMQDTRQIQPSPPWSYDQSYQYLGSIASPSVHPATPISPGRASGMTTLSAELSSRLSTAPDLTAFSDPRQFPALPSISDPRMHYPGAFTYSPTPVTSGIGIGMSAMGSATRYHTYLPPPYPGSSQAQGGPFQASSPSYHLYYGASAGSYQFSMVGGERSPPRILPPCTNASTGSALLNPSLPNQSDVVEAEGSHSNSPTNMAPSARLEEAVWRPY
Target sequence (Q13951 whole entry, looked up, the tested form may be a part): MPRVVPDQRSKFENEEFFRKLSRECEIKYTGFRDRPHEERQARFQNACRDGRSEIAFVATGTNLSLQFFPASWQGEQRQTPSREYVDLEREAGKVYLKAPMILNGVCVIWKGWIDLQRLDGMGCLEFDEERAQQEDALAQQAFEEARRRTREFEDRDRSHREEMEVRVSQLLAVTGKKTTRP
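System: Cerulean-labeled Runt domain protein | Quantity: 100 nM of each labeled protein | Schedule: 1 h compound exposure, room temperature | Detection: Fluorescence energy transfer, 422 nm excitation, 530/480 nm emission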
Runt-SMMHC FRET: blocks binding of human RUNX1 Runt domain to CBFb-SMMHC | 220,000 compounds, 0.74% hits | Q01196+Q13951 | inhibition, % at 20 µM | Cerulean-Runt/Venus-CBFb-SMMHC FRET ratio 530/480, 1 h;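 active = mean inhibition across duplicate retests at 20 µM reaching about 50%, limit read from the data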;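 note: inhibitors lower the FRET ratio by blocking Runt binding to CBFb-SMMHC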
RanGTP-Imp inh: inhibitors of RanGTP-importin-beta interaction, primary screen, biochemical, FRET, CFP-Ran, YFP-importin-beta, homogeneous; cell-free CFP-Ran/YFP-importin-beta FRET ratio; 300,000 compounds, 1.1% hits; inhibition, % (concentration not given with the values);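 active = more than half of the replicate wells show a fall in the fluorescence ratio signal beyond about 16%, limit read from the data, passing the limit was not always enough; inconclusive = exactly half of the replicate wells pass the set limit; inactive = fewer than half of replicates pass the limit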
p97 inhibitor: inhibitors of human p97 ATPase; inhibition, % at 8 µM; recombinant p97 ATPase, Kinase-Glo ATP luminescence, 3 h; 220,000 compounds, 0.42% hits; AID 1481; in the data active = inhibition above about 15%
Tb hexokinase: T. brucei hexokinase 1 inhibition. inhibition, % at 10 µM. 220,000 compounds, 0.11% hits. AID 1430. recombinant TbHK1, G6PDH-coupled NADH A340;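 active = inhibition of 50% or more in the single-dose primary screen; inactive = inhibition below 50%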
Hck-Nef inh: inhibitors of human Hck kinase activated by Nef. AID 463187. inhibition, % at 20 µM. Recombinant Hck-YEEI plus Nef, Z-Lyte FRET kinase assay. 220,000 compounds, 0.68% hits;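 active = Hck-Nef kinase inhibition above about 50%, limit read from the data; inactive = inhibition below that limit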
Hits are given with their value. Sampled rows, rich in hits. Any-hit rate of the full collection: about 2.1%.

How did CNC(=O)c1cc2c(=O)n3cc(C)ccc3nc2n(Cc2ccco2)c1=N do in these assays?
Runt-CBFb FRET: 88.1; Runt-SMMHC FRET: inactive

How did CC(=O)C1=C(c2ccccc2)OC(N)=C(C#N)C1c1ccccc1F (configuration not stated) do in these assays?
Runt-CBFb FRET: inactive; Runt-SMMHC FRET: inactive; RanGTP-Imp inh: inactive; p97 inhibitor: inactive; Tb hexokinase: inactive; Hck-Nef inh: inactive

What do the screens show for `CC(C)NC(=O)NC(=O)COC(=O)c1ccccc1F`?
Runt-CBFb FRET: inactive; Runt-SMMHC FRET: inactive; RanGTP-Imp inh: inconclusive; p97 inhibitor: inactive; Tb hexokinase: inactive; Hck-Nef inh: inactive

How did COc1ccc(-c2cc(C(F)(F)F)c3c(n2)sc2c(O)cc(=O)[nH]c23)c(OC)c1 do in these assays?
Runt-CBFb FRET: inactive; Runt-SMMHC FRET: inactive; RanGTP-Imp inh: inactive; p97 inhibitor: inactive; Tb hexokinase: inactive; Hck-Nef inh: inactive

Results for Cc1[nH]n(-c2ccccc2)c(=O)c1C(c1ccc(O)c([N+](=O)[O-])c1)c1c(C)[nH]n(-c2ccccc2)c1=O ?
RanGTP-Imp inh: inactive; p97 inhibitor: 15; Tb hexokinase: inactive; Hck-Nef inh: inactive

Results for O=[N+]([O-])c1ccc(N=Cc2sc3ccccc3c2O)cc1 ?
Runt-CBFb FRET: inactive; Runt-SMMHC FRET: 105; RanGTP-Imp inh: 37; p97 inhibitor: inactive; Tb hexokinase: inactive; Hck-Nef inh: inactive

What do the screens show for `COCC1CCN(Cc2c(C(=O)N3CCN(C4CCCCC4)CC3)nc3ccccn23)C1` (configuration not stated)?
RanGTP-Imp inh: 111

What do the screens show for `Cc1ccc2c(c1)CC1(CN2C)C(=O)OC2(CCCCC2)OC1=O`?
Runt-CBFb FRET: inactive; Runt-SMMHC FRET: inactive; RanGTP-Imp inh: 26; p97 inhibitor: inactive; Tb hexokinase: inactive; Hck-Nef inh: inactive

Results for COc1ccccc1-n1cnc2cc(NCc3ccccc3O)ccc21 ?
Runt-CBFb FRET: inactive; Runt-SMMHC FRET: inactive; RanGTP-Imp inh: 42; p97 inhibitor: inactive; Tb hexokinase: inactive; Hck-Nef inh: inactive

What do the screens show for `N#C/C(=C\c1c(Oc2ccc(Cl)cc2)nc2ccccn2c1=O)C(=O)NC1CCS(=O)(=O)C1` (configuration not stated)?
RanGTP-Imp inh: 51

Results for CCC(=O)Nc1cc(-c2cc3ccccc3oc2=O)ccc1OC ?
Runt-CBFb FRET: inactive; Runt-SMMHC FRET: inactive; RanGTP-Imp inh: inactive; p97 inhibitor: inactive; Tb hexokinase: inactive; Hck-Nef inh: inactive

What do the screens show for `Nc1c(S(=O)(=O)c2cccc(Cl)c2)c2nc3ccccc3nc2n1CCN1CCOCC1`?
Runt-CBFb FRET: inactive; Runt-SMMHC FRET: inactive; RanGTP-Imp inh: inactive; p97 inhibitor: inactive; Tb hexokinase: inactive; Hck-Nef inh: inactive

Results for C=CCN1C=C/C(=C\C=C(C#N)C#N)c2ccccc21 ?
Runt-CBFb FRET: inactive; Runt-SMMHC FRET: inactive; RanGTP-Imp inh: inactive; p97 inhibitor: inactive; Tb hexokinase: inactive; Hck-Nef inh: inactive

Results for O=C(NCC1CCCO1)c1ccc(NC(=O)c2ccc([N+](=O)[O-])cc2)cc1 (configuration not stated) ?
RanGTP-Imp inh: inactive

Results for Nc1nonc1C(=O)NCCNCc1ccccc1OCc1ccc(F)cc1 ?
Runt-CBFb FRET: inactive; Runt-SMMHC FRET: inactive; RanGTP-Imp inh: 18; p97 inhibitor: inactive; Tb hexokinase: inactive; Hck-Nef inh: inactive

Results for O=C(CC1C(=O)NCCN1C(=O)c1ccc([N+](=O)[O-])cc1)Nc1ccc(F)cc1 (configuration not stated) ?
RanGTP-Imp inh: inactive

What do the screens show for `COc1ccccc1N1CCN(S(=O)(=O)c2c(C)[nH]c(C)c2C(=O)N2CCCCC2)CC1`?
RanGTP-Imp inh: 23

What do the screens show for `COc1ccc(-c2nn(-c3ccccc3)cc2/C=C2/SC(=S)N(CCC(=O)O)C2=O)cc1`?
RanGTP-Imp inh: inactive

Results for COC(=O)CC1C(=O)NCCN1Cc1cn(-c2ccc(C)cc2)nc1-c1cccc(C)c1 (configuration not stated) ?
Runt-CBFb FRET: inactive; Runt-SMMHC FRET: inactive; RanGTP-Imp inh: inactive; p97 inhibitor: inactive; Tb hexokinase: inactive; Hck-Nef inh: inactive

What do the screens show for `COCCNc1cc(C)nc2c3c(C)cc(C)nc3nn12`?
Runt-CBFb FRET: inactive; Runt-SMMHC FRET: 73; RanGTP-Imp inh: 50; p97 inhibitor: inactive; Tb hexokinase: inactive; Hck-Nef inh: 57

What do the screens show for `CCNC(=O)c1cc2c(=O)n3cccc(C)c3nc2n(Cc2ccc(C)cc2)c1=N`?
Runt-CBFb FRET: inactive; Runt-SMMHC FRET: inactive; RanGTP-Imp inh: active; p97 inhibitor: inactive; Tb hexokinase: inactive; Hck-Nef inh: 71

Results for Cc1ccc(NC(=S)N(Cc2ccc(Br)cc2)Cc2ccc(C(=O)O)cc2)cc1C ?
Runt-CBFb FRET: inactive; Runt-SMMHC FRET: inactive; RanGTP-Imp inh: inactive; p97 inhibitor: inactive; Tb hexokinase: inactive; Hck-Nef inh: inactive

How did Cc1ccc(C2=C(c3ccc([N+](=O)[O-])cc3)C(=O)OC2)cc1C do in these assays?
Runt-CBFb FRET: inactive; Runt-SMMHC FRET: inactive; RanGTP-Imp inh: inactive; p97 inhibitor: inactive; Tb hexokinase: inactive; Hck-Nef inh: inactive

Results for N#CC(C(=O)NCCc1ccccc1)c1nc2ccccc2nc1N1CCOCC1 (configuration not stated) ?
Runt-CBFb FRET: inactive; Runt-SMMHC FRET: inactive; RanGTP-Imp inh: inconclusive; p97 inhibitor: inactive; Tb hexokinase: inactive; Hck-Nef inh: inactive

Results for CC(C)Cc1ccc(/C=C/C(=O)N2CCOCC2)cc1 ?
Runt-CBFb FRET: inactive; Runt-SMMHC FRET: inactive; RanGTP-Imp inh: 18; p97 inhibitor: inactive; Tb hexokinase: inactive; Hck-Nef inh: inactive

What do the screens show for `CCNC(=S)NC(=NCc1cccnc1)Nc1nc(C)cc(C)n1`?
RanGTP-Imp inh: 19.1

How did COc1ccccc1CCN=C(N)NS(=O)(=O)c1ccccc1F do in these assays?
RanGTP-Imp inh: inactive

Results for COc1ccc(NC(=O)/C=C/c2ccc(Br)o2)cn1 ?
Runt-CBFb FRET: inactive; Runt-SMMHC FRET: inactive; RanGTP-Imp inh: inactive; p97 inhibitor: inactive; Tb hexokinase: inactive; Hck-Nef inh: inactive

How did O=[N+]([O-])c1ccc2c(c1)[nH]c(=S)n2-c1ccccc1 do in these assays?
Runt-CBFb FRET: inactive; Runt-SMMHC FRET: inactive; RanGTP-Imp inh: inactive; p97 inhibitor: inactive; Tb hexokinase: inactive; Hck-Nef inh: inactive

What do the screens show for `O=c1cc(-c2ccccc2Cl)oc2cccc(O)c12`?
Runt-CBFb FRET: inactive; Runt-SMMHC FRET: inactive; RanGTP-Imp inh: inactive; p97 inhibitor: inactive; Tb hexokinase: inactive; Hck-Nef inh: inactive

What do the screens show for `COCCCNC(=O)c1cc2c(=O)n3cccc(C)c3nc2n(C(C)C)c1=N`?
Runt-CBFb FRET: inactive; Runt-SMMHC FRET: 57; RanGTP-Imp inh: 188; p97 inhibitor: inactive; Tb hexokinase: inactive; Hck-Nef inh: 167

How did Nc1nc2nc(-c3cccs3)cc(C(F)(F)F)n2n1 do in these assays?
Runt-CBFb FRET: 66; Runt-SMMHC FRET: 91; RanGTP-Imp inh: 62; p97 inhibitor: inactive; Tb hexokinase: inactive; Hck-Nef inh: 110

How did CCOC(=O)C1C(=O)C=C(c2ccc(NS(C)(=O)=O)cc2)CC1c1ccco1 (configuration not stated) do in these assays?
Runt-CBFb FRET: 78.8; Runt-SMMHC FRET: inactive; RanGTP-Imp inh: inactive; p97 inhibitor: inactive; Tb hexokinase: inactive; Hck-Nef inh: inactive
